Published values pooled from the literature.
Compare with care: the assays were run in different laboratories.
EGFR L858R: Epidermal growth factor receptor (EGFR, Homo sapiens, UniProt P00533, L858R)
EGFR del752-759: Epidermal growth factor receptor (EGFR, Homo sapiens, UniProt P00533, del752-759)
EGFR del746-750: Epidermal growth factor receptor (EGFR, Homo sapiens, UniProt P00533, del746-750)
EGFR G719S: Epidermal growth factor receptor (EGFR, Homo sapiens, UniProt P00533, G719S)
EGFR: Epidermal growth factor receptor (EGFR, Homo sapiens, UniProt P00533)
EGFR L858R/T790M: Epidermal growth factor receptor (EGFR, Homo sapiens, UniProt P00533, L858R/T790M)
EGFR T790M: Epidermal growth factor receptor (EGFR, Homo sapiens, UniProt P00533, T790M)
EGFR L861Q: Epidermal growth factor receptor (EGFR, Homo sapiens, UniProt P00533, L861Q)

SMILES	target	observed	method	tested at	remaining binding [%]
O=C(NCCCN1CCOCC1)c1ccc(Nc2ncc(Cl)c(-c3ccc(Cl)s3)n2)cc1	EGFR L858R	binding	competition with immobilised ligand	1 µM	82
c1cnn2ncc(-c3ccnc(N4CCC45COC5)n3)c2c1	EGFR del752-759	binding	–	1 µM	67
O=C(c1ccc(Nc2ncc(Cl)c(-c3cc4ccccc4s3)n2)cc1)N1CCC(N2CCCC2)CC1	EGFR L858R	binding	competition with immobilised ligand	1 µM	81
Nc1ncc2c(n1)-c1c([nH]c3ccc(C#CC4CC4)cc13)CCCC2	EGFR del746-750	binding	competition with immobilised ligand	1 µM	72
COc1cc(-c2cn(C3CCc4c(F)cccc4N(CC(F)(F)F)C3=O)nn2)ccc1-n1cnc(C)c1 (stereo not shown)	EGFR L858R	cell-free assay	competition with immobilised ligand	1 µM	100
O=C(NCCCN1CCOCC1)c1ccc(Nc2nccc(-c3cc4ccccc4s3)n2)cc1	Epidermal growth factor receptor (EGFR, Homo sapiens, UniProt P00533, del747-750/T751S)	binding	competition with immobilised ligand	1 µM	100
CN(CCCC(F)(F)F)c1nccc(-c2cnn3ncccc23)n1	EGFR G719S	binding	–	1 µM	98
COc1cnc(Nc2cccc(S(N)(=O)=O)c2)nc1N1CCN(c2ccccc2)C(=O)C1	EGFR	binding	competition with immobilised ligand	1 µM	100
F[C@@H]1CCN(c2nccc(-c3cnn4ncccc34)n2)C1	EGFR L858R	binding	–	1 µM	89
O=C(NC[C@@H]1[C@H]2CN(C(=O)OCc3cc(C(F)(F)F)cc(C(F)(F)F)c3)C[C@@H]12)c1ccc2[nH]nnc2c1	EGFR L858R/T790M	cell-free assay	competition with immobilised ligand	1 µM	80
C[C@H]1CCN(c2nccc(-c3cnn4ncccc34)n2)C1	EGFR L858R	binding	–	1 µM	100
O=C(NCC1CCOCC1)c1n[nH]cc1NC(=O)c1c(F)cccc1F	EGFR L858R/T790M	binding	competition with immobilised ligand	1 µM	97
Nc1cnc(N2CCc3cc(S(=O)(=O)Nc4c(F)cc(Cl)cc4F)cc(N4CCCC4=O)c32)nc1	EGFR	cell-free assay	competition with immobilised ligand	1 µM	82
CNC(=O)[C@@H]1CC[C@@H](n2c(-c3ccc4cnccc4c3)nc3ccc(C(=O)NCc4cccc(C(N)=O)c4)cc32)C1	EGFR T790M	binding	competition with immobilised ligand	1 µM	72
CN(C)c1nccc(-c2cnc3ncccn23)n1	EGFR L861Q	binding	–	1 µM	90
COc1cnc(Nc2cccc(S(N)(=O)=O)c2)nc1N1CCN(c2ccccc2)CC1	EGFR G719S	binding	competition with immobilised ligand	1 µM	100
CCS(=O)(=O)c1cc2cc(C[C@](O)(CC(C)(C)c3ccc(F)cc3C(N)=O)C(F)(F)F)[nH]c2cn1	EGFR T790M	cell-free assay	competition with immobilised ligand	1 µM	78
Cc1cnc(Nc2ccc(C(=O)N3CCC(N4CCCC4)CC3)cc2)nc1-c1cc2ccccc2s1	EGFR del746-750	binding	competition with immobilised ligand	1 µM	100
CCN1CCN(Cc2ccc(C(=O)Nc3ccc(C)c(Oc4ccc5c(c4)CC(=O)N5)c3)cc2C(F)(F)F)CC1	EGFR del746-750	binding	competition with immobilised ligand	1 µM	99
O=C(c1ccc(Nc2nccc(-c3cc4ccccc4s3)n2)cc1)N1CCC(N2CCCC2)CC1	Epidermal growth factor receptor (EGFR, Homo sapiens, UniProt P00533, A750P/del747-749)	binding	competition with immobilised ligand	1 µM	100
O=C(N[C@H]1CCCCC/C=C\C2C[C@@]2(C(=O)O)NC(=O)[C@@H]2C[C@@H](Oc3ccncc3)CN2C1=O)OC1CCCC1 (stereo partly shown)	EGFR del746-750	cell-free assay	competition with immobilised ligand	1 µM	78
CC1CCCN1c1nccc(-c2cnn3ncccc23)n1 (stereo not shown)	EGFR G719S	binding	–	1 µM	100
C[C@@H]1CN(c2cc(-c3nn(C)c4ccc(OC5(C)CC5)cc34)ncn2)C[C@H](C)O1	EGFR L858R	cell-free assay	competition with immobilised ligand	1 µM	95
c1cncc(-c2cccc(Nc3nccc(NC4CCCCC4)n3)c2)c1	EGFR	binding	competition with immobilised ligand	10 µM	56
CC(=O)N1CCC(c2ccc(C(=O)NC(=N)N)cc2C(F)(F)F)CC1	EGFR L861Q	cell-free assay	competition with immobilised ligand	1 µM	91
O=C(Nc1c[nH]nc1C(=O)NC1CCNCC1)c1cc(F)cc(F)c1	Epidermal growth factor receptor (EGFR, Homo sapiens, UniProt P00533, G719C)	binding	competition with immobilised ligand	1 µM	100
O=C(c1ccc(Nc2ncc(Cl)c(-c3ccc(Cl)s3)n2)cc1)N1CCC(N2CCCC2)CC1	EGFR G719S	binding	competition with immobilised ligand	1 µM	96
CN(c1ccnc(CNc2nc(Nc3ccc4c(c3)CC(=O)N4)ncc2C(F)(F)F)n1)S(C)(=O)=O	EGFR del752-759	cell-free assay	competition with immobilised ligand	1 µM	76
